Compound activity as filed in PubChem BioAssay.
Only some compounds are listed: those with a hit (about 2.3% of all), similar ones and a draw of the others.
MC4R barr agon: agonists of human melanocortin 4 receptor (MC4R) beta-arrestin | activation, % at 8.9 µM | U2OS MC4R beta-arrestin complementation, luminescence; percent of melanotan II response, DMSO zero | AID 540308 | 0.98% of 360,000 active;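 active = activation above a per-plate cutoff, the mean activation of sample wells on that plate plus 3 SD, cut at about 8% in these data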
MsrA act: activators of bovine methionine sulfoxide reductase A; purified bovine MsrA, absorbance read-out; activation, % at 10.6 µM; 0.3% of 360,000 active; in the data active = activation above about 7.5%
MsrA inhibitor: bovine MsrA inhibition. purified bovine MsrA, absorbance read-out. inhibition, % at 15.5 µM. 0.75% of 360,000 active; in the data active = inhibition above about 4.5%
MC4R antagonist: human MC4R antagonism in cAMP assay; P32245; MC4R-expressing cells, MTII-stimulated cAMP, LANCE TR-FRET; inhibition, % at 6.5 µM; 0.48% of 360,000 active; AID 540295;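 active = inhibition above its plate's cutoff, the mean of tested wells on that plate plus 3 SD, cut at about 29% in these data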
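Assay system: human MC4R-expressing U2OS cells; reagent: Melanotan II stimulation of cells; dosing: 6.5 µM single dose; timing: compound 30 min, challenge 1 h, detection 1 h; signal: TR-FRET cAMP assay; replicates: one well per compound, no replicates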
MC4R barr conf: human MC4R beta-arrestin agonism confirmation; shares compounds with MC4R barr agon; U2OS MC4R beta-arrestin recruitment, luminescence; scaled DMSO 0%, Melanotan II 100%; activation, % at 8.9 µM; 31% of 2,400 active; AID 602192;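 active = mean activation across replicates above the hit cutoff set in the earlier primary screen, cut at about 8% in these data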
MOR DOR agonist: counter-screen for MC4R agonists: agonists of mu-delta opioid heterodimer; activation, % at 9.2 µM; U2OS PathHunter beta-arrestin, beta-gal luminescence; percent of deltorphin B response, DMSO zero; shares compounds with MC4R barr agon; AID 602194; 5.8% of 2,400 active;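 active = mean activation across replicates exceeds the hit threshold derived in the earlier primary screen, cut at about 18% in these data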
Of the large screens only hits and unclear results are named; the others gave an inactive call (follow-up assays come after a bar, where shown).

O=C(Cc1cccs1)N/N=C/C=C/c1ccccc1[N+](=O)[O-]	none
COc1cccc(-c2cc(NC=O)c3ncc(-c4cc(OC)c(OC)c(OC)c4)n3c2)c1	MC4R barr agon 28 | MC4R barr conf inactive | MOR DOR agonist inactive
O=C(CCCn1c(=O)[nH]c2ccccc2c1=O)N1CCN(c2ccccn2)CC1	none
CCOc1cc(/C=N/NC(N)=S)cc(Br)c1OCc1ccccc1C	none (no result: MsrA inhibitor)
C(=N\Nc1nc2ccccc2s1)/c1cccs1	none
O=C(Nc1ccccc1)c1cc2ccccc2s1	none
CC(=N\NC(=O)c1ccc([N+](=O)[O-])cc1)/C(=N/O)C(=O)Nc1ccccc1	none
CC1CCCN(C(=O)COC(=O)C2CCN(S(=O)(=O)c3ccc(Cl)c(C(F)(F)F)c3)CC2)C1 (stereo unspecified)	MC4R barr agon 56.4 | MC4R barr conf inactive | MOR DOR agonist inactive
C/C=C(/C)C(=O)OC1CC(C)(C)C[C@H]2C3=CC[C@@H]4[C@@]5(C)CCC(O[C@@H]6O[C@@H](C(=O)O)[C@@H](O)C(O[C@@H]7OC[C@H](O)[C@@H](O)[C@@H]7O[C@@H]7OC(CO)C(O)[C@@H](O)[C@@H]7O)C6O[C@@H]6OC(CO)C(O)C(O)C6O)[C@@](C)(CO)[C@@H]5CC[C@]4(C)[C@]3(C)CC(O)[C@@]12CO (stereo partly specified)	MC4R barr agon 9.9 (no result: MsrA inhibitor) | MC4R barr conf 8.6 | MOR DOR agonist inactive
CN(C)C(=O)/C=C\c1cn(-c2ccccc2)nc1-c1ccc2c(c1)OCCO2	none
COc1ccc(S(=O)(=O)Nc2ccc(O)c(Sc3ncn[nH]3)c2)cc1	none
CCOC(=O)CC1C(=O)NCCN1c1nc2ccc(C)cn2c(=O)c1/C=C1\SC(=S)N(CC(C)C)C1=O (stereo unspecified)	none (no result: MsrA inhibitor)
COc1cccc(-c2cnc3c(NC=O)cc(-c4ccc(O)c(OC)c4)cn23)c1	MC4R barr agon 30 | MC4R barr conf 30 | MOR DOR agonist inactive
CCOc1cc(/C=N\NC(=O)c2ccc(NC(=O)C(C)(C)C)cc2)ccc1OC(=O)c1ccc(C)cc1	none
O=C(OCc1ccccc1)/C(=C/c1cccc2ccccc12)NC(=O)c1ccccc1	MC4R barr agon 14 | MC4R barr conf inactive | MOR DOR agonist inactive
Cc1cccc(C(=O)Nc2nc3ccc(S(C)(=O)=O)cc3s2)c1	none
O=C(COC(=O)c1cc(-c2ccccc2)nc2ccccc12)Nc1ccc2c(c1)OCO2	MC4R barr agon 16 | MC4R barr conf inactive | MOR DOR agonist inactive
CC(C)Oc1ccc2ccccc2c1CNC[C@H]1O[C@@H](n2ccc(=O)[nH]c2=O)[C@H](O)[C@@H]1O	none (no result: MC4R barr agon, MC4R antagonist)
COc1cc(NC(=O)c2cc(-c3ccccc3)on2)cc(OC)c1OC	none
Cc1ccc(S(=O)(=O)N2CCN(C(=O)c3cc(S(=O)(=O)N4CCOCC4)c(Cl)cc3Cl)CC2)cc1	none
O=C(Nc1ccc(NC(=O)c2sc3ccccc3c2Cl)cc1Cl)c1ccco1	MC4R barr agon 35.7 | MC4R barr conf 8.8 | MOR DOR agonist inactive
COc1cc(-c2cc(NC=O)c3ncc(-c4ccc(F)cc4)n3c2)cc(OC)c1OC	none
CCOc1ccc(-n2c(SCC(=O)Nc3ccccc3CC)nc3n[nH]c(C)c3c2=N)cc1	none (no result: MC4R barr agon, MsrA act, MC4R antagonist)
Cn1nnc2cc(NC(=O)N3CC4(C)CC3CC(C)(C)C4)ccc21 (stereo unspecified)	none
COc1cccc(-c2cnc3c(NC=O)cc(-c4cccc(C(=O)N(C)C)c4)cn23)c1	MC4R barr agon 31 | MC4R barr conf 21 | MOR DOR agonist inactive
O=C(CSc1nc(Cc2ccccc2)nc2ccccc12)Nc1ccc2c(c1)OCCO2	MC4R barr agon 13.9 | MC4R barr conf inactive | MOR DOR agonist inactive
CCOC(=O)C1=C(C)N(Cc2ccc(C(=O)O)cc2)C(=O)NC1c1ccc([N+](=O)[O-])cc1 (stereo unspecified)	none
COc1cccc(C(=O)Nc2ccc(NC(=O)c3cc4ccccc4o3)c(OC)c2)c1	MC4R barr agon 10 | MC4R barr conf inactive | MOR DOR agonist inactive
Cc1ccc([C@@H]2[C@@H]3C(=O)N(C)C(=O)[C@@H]3[C@]3(C)C(=O)N(Cc4ccccn4)CC(=O)N23)o1	none
CCOc1ccc(-n2c(SCC(=O)Nc3ccc(Br)cc3)nc3n[nH]c(C)c3c2=N)cc1	MC4R barr agon 17 | MC4R barr conf inactive | MOR DOR agonist inactive
Cc1ccc(-c2nc3ccccc3o2)cc1NC(=S)NC(=O)c1cc2ccccc2o1	MC4R barr agon 17.0 | MC4R barr conf 11.3 | MOR DOR agonist inactive
COc1ccc(-c2cc(NC(C)=O)c3ncc(-c4ccc(F)cc4)n3c2)cc1OC	MC4R barr agon 21.9 | MC4R barr conf 26.1 | MOR DOR agonist inactive
COc1ccc(C(CCNCc2ccc(OC(C)C)cc2)c2ccccc2OC)cc1 (stereo unspecified)	MC4R barr agon 12.6 | MC4R barr conf 15.1 | MOR DOR agonist 25.4
C=CCc1ccc(O)c(-c2cc(CC=C)ccc2O)c1	MC4R barr agon 9.7 | MC4R barr conf inactive | MOR DOR agonist inactive
CC(=O)Nc1cc(-c2cccnc2)cn2c(-c3cccc(C(F)(F)F)c3)cnc12	MC4R barr agon 28.4 | MC4R barr conf 28.9 | MOR DOR agonist inactive
c1cc2ccc3ccc(-n4cnnn4)c4ccc(c1)c2c34	MC4R barr agon 31.5 | MC4R barr conf inactive | MOR DOR agonist inactive
COc1cccc(/C=C/C(=O)N(C)CC(=O)Nc2ccc(Cl)c(C(F)(F)F)c2)c1	MC4R barr agon 12 | MC4R barr conf inactive | MOR DOR agonist inactive
CCN1CCN(c2nn3c(=O)c4ccccc4nc3c3ccccc23)CC1	none
COc1ccc(C(=O)OCC(=O)NC(=O)Nc2ccccc2F)c(OC)c1	MC4R barr agon 24.6 | MC4R barr conf inactive | MOR DOR agonist inactive
Cc1ccc(C(=O)Nc2cc(Cl)ccc2OC(=O)c2ccc(C)cc2)cc1	none (no result: MC4R barr agon, MsrA act, MC4R antagonist)
COc1cc(-c2cnc3c(NC=O)cc(-c4cccc(C(F)(F)F)c4)cn23)cc(OC)c1OC	MC4R barr agon 18 | MC4R barr conf inactive | MOR DOR agonist inactive
O=C(NC(=S)Nc1ccccc1O)c1ccc(-c2ccc(Cl)cc2)o1	MC4R barr agon 30.5 | MC4R barr conf inactive | MOR DOR agonist inactive
O=C(COC(=O)/C=C/c1ccc2c(c1)OCO2)NC1CC1	none
Cc1cccc(C)c1NC(=O)COC(=O)CSc1nnc(N)s1	none
COc1ccc(-c2cc(NC=O)c3ncc(-c4cccc(C(F)(F)F)c4)n3c2)c(OC)c1	MC4R barr agon 20.4 | MC4R barr conf 12.9 | MOR DOR agonist inactive
CCOc1cc(/C=N\NC(=O)c2ccc(NC(=O)C(C)(C)C)cc2)ccc1OC(=O)c1cccc(C)c1	MC4R barr agon 18 | MC4R barr conf inactive | MOR DOR agonist inactive
CCOc1ccc(C(=O)Nc2ccc(NC(=O)c3ccccc3)c(C)c2)cc1[N+](=O)[O-]	MC4R barr agon 11.9 | MC4R barr conf inactive | MOR DOR agonist inactive
O=C(CN(Cc1ccccc1)S(=O)(=O)c1cccc(C(F)(F)F)c1)NC1CCCCC1	MC4R barr agon 12 | MC4R barr conf inactive | MOR DOR agonist inactive
COc1ccc(C(=O)Nc2ccc(-c3cn4ccsc4n3)cc2)cc1S(=O)(=O)N1CCOCC1	none
